Measured values reported in PubChem BioAssay AID463080 (The Scripps Research Institute Molecular Screening Center, 2010).

Biological target: Wee1-like protein kinase (Homo sapiens) (UniProt P30291)
Assay: WEE1 degradation inhibition, concentration series – cell-based, HeLa, WEE1K328M-luciferase, luminescence, assay provider, late-stage follow-up (AID 463080)
Settings: HeLa WEE1K328M-luciferase stabilization
Outline: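 test system = HeLa cells transiently expressing kinase-dead WEE1 K328M–luciferase fusion | timing = compound exposure 20 h at 37 °C, 48 h post-transfection | detection = lytic luciferase luminescence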

Sequence of Wee1-like protein kinase (Homo sapiens) (P30291 whole entry K328M): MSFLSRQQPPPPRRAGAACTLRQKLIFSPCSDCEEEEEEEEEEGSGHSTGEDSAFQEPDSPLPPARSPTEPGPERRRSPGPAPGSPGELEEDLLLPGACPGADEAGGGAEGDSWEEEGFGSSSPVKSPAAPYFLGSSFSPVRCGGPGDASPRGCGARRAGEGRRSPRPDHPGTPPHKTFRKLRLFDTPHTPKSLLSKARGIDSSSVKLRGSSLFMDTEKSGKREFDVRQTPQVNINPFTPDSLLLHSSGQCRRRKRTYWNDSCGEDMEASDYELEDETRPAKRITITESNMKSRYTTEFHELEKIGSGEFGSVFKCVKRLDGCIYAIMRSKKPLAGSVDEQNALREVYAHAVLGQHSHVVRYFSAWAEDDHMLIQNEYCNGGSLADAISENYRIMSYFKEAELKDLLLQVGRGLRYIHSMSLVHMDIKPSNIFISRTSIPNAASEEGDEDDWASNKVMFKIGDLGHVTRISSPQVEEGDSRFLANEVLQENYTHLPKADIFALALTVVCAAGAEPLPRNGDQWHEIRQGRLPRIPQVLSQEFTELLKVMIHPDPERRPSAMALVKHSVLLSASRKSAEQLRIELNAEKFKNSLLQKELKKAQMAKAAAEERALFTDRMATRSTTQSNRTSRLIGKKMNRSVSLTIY

Structure (SMILES) | EC50 [nM]
CCOC(=O)c1cccc2[nH]c(CNc3nc(N4CCOCC4)nc4c3ncn4-c3ccsc3)nc12 | 207
Clc1ccc2nc(CNc3nc(N4CCOCC4)nc4c3ncn4-c3ccsc3)[nH]c2c1 | 164
O=[N+]([O-])c1cccc2[nH]c(CNc3nc(N4CCOCC4)nc4c3ncn4-c3ccsc3)nc12 | 40

Continued by falling EC50, values first:

EC50 [nM] | Structure (SMILES)
624 | c1ccc2[nH]c(CNc3nc(N4CCOCC4)nc4c3ncn4-c3ccsc3)nc2c1
201 | CC(C)n1cnc2c(NCc3nc4c([N+](=O)[O-])cccc4[nH]3)nc(N3CCOCC3)nc21
